High-throughput results from PubChem.
Rows were chosen to be rich in hits. Some 1.5% of all compounds tested hit in one or more screens of this group.
AF4-AF9 inh – blocks AF4 peptide binding to human AF9; P42568; AlphaScreen, biotin-AF4 peptide binding to FLAG-AF9; inhibition, % at 10 µM; 0.47% of 350,000 active; AID 651704;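 active = every replicate reaching a set inhibition limit, whatever the replicate mean, cut at about 25% in these data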;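 note: 0% = plate neutral control median and 100% = total signal loss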
RAD52 inh – RAD52 (human) annealing inhibition. P43351. recombinant RAD52 DNA annealing, FRET fluorescence. inhibition, % at 18.7 µM. 0.46% of 360,000 active. AID 651710;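 active = every replicate showing at least 50% inhibition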
Target sequence (P43351 whole entry, looked up): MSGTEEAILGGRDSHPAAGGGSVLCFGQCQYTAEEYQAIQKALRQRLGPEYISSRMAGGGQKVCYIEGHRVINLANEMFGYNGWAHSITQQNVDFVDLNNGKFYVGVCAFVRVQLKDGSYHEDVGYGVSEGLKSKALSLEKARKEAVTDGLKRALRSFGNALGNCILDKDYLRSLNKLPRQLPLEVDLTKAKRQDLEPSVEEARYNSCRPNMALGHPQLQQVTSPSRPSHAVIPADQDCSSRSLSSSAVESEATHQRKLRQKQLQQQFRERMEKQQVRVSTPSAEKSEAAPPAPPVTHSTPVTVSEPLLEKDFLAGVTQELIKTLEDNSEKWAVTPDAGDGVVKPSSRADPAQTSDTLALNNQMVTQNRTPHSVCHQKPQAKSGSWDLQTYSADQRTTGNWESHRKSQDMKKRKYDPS
GSIS activator – primary screen for activators of insulin secretion dependent on glucose, INS-1E cells, GLuc reporter luminescence. INS-1E GLuc reporter insulin secretion, 2-3 h. activation, % at 16.6 µM. 0.61% of 370,000 active. AID 743287;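 active = lowest replicate activation of at least 40%, so every replicate reaches that level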;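 note: 0% = median of neutral control wells and 100% = median of IBMX positive control wells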
S100A4 inh HTS – S100A4-myosin IIA interaction inhibition; 0.14% of 360,000 active; inhibition, % at 10.7 µM; P26447; S100A4/TAMRA-MyoIIA peptide fluorescence polarization;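 active = mean inhibition of at least 70% across replicates, with every replicate also reaching that level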
Target sequence (P26447 whole entry, looked up): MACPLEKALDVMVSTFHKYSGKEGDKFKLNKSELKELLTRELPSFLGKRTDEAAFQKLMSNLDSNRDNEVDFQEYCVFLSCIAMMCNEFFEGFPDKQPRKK
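Material: human S100A4 monomer with TAMRA-labelled myosin IIA peptide; buffer or medium: HEPES pH 7.2 with CaCl2, KCl, NaCl, DTT, Triton; compound dosing: one concentration per compound; schedule: 5 min incubation before reading; benchmarks: neutral control DMSO, positive control TFP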
ERAP1 inh – blocks human ERAP1 aminopeptidase activity; 0.15% of 340,000 active; inhibition, % at 10.7 µM; AID 652197; recombinant ERAP1, Leu-AMC fluorescence, 60 min; Q9NZ08;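 active = mean replicate inhibition of at least 30%, or all replicates individually reaching that 30% level; inactive = mean below 30% and not every replicate reaching it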;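 note: 0% = neutral control wells and 100% = L-leucinethiol positive control wells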
* hit, by the source's call; / = no result shown; ! = not active in a repeat.

SMILES	AF4-AF9 inh	RAD52 inh	GSIS activator	S100A4 inh HTS	ERAP1 inh
C[C@H]1CN([C@@H](C)CO)C(=O)c2cc(NC(=O)NC3CCCCC3)ccc2O[C@H]1CN(C)Cc1ccccc1	33*	0	-6	22	3
CN1CCCCN2[C@@H](CO)[C@@H](c3ccc(C#Cc4ccccc4F)cc3)[C@@H]2C1	17	71*	-19	-10	0
O=C1[C@@H](Cc2ccc(F)cc2)CCn2cc(nn2)COC[C@H]2CCCN12	/	/	10	/	/
CN1CCCCN2[C@H](CO)[C@@H](c3ccc(C#Cc4ccccc4F)cc3)[C@@H]2C1	18	69*	1	-14	4
OC1(C#Cc2c(-c3ccsc3)sc3ccccc23)CCCCC1	4	-3	88*	-23	2
C[C@H]1CN([C@@H](C)CO)C(=O)c2cc(-c3cccc(F)c3)cnc2O[C@H]1CN(C)Cc1cccnc1	-2	6	6	28	-1
CCC(=O)Nc1nnc(Sc2ccc(N(C)C)cc2)s1	/	/	50*	/	/
CCSc1ccc2nnc(-c3ccc(F)cc3)n2n1	4	9	61*	-2	2
COc1ccc(CN2CC3(CN(C(=O)Cc4ccccc4)C3)c3c([nH]c4cc(OC)ccc34)[C@H]2CO)cc1	5	-9	-29	4	-4
COc1ccc2c3c([nH]c2c1)[C@H](CO)N(C(=O)Nc1ccc(F)cc1)CC31CCN(Cc2cc(-c3ccccc3)on2)CC1	-1	0	3	2	-4
O=C1C=CC(=O)N1c1ccccc1N1C(=O)C=CC1=O	-2	-7	/	-3	58*
Cc1nc2cc(NC(=O)C3COc4ccccc4O3)ccc2s1 (stereo not given)	-1	1	/	-1	90*
Cc1nc2ccc(NC(=O)c3ccc(=O)[nH]c3)cc2s1	2	-54	5	3	37*
CCOc1cc(OCC)cc(C(=O)Nc2cccnc2)c1	/	-5	41*	-7	0
CC(=O)N(C)C[C@H]1Oc2cc(-c3cccc(F)c3)ccc2S(=O)(=O)N([C@@H](C)CO)C[C@@H]1C	-2	-4	17	-5	0
Cc1c(C)c2ccc(O)c(CN3CCCC3)c2oc1=O	0	-26	18	0	51*
C[C@H](CO)N1C[C@H](C)[C@H](CN(C)S(=O)(=O)c2cccs2)OCCCC[C@H](C)Oc2ccc(NC(=O)NC3CCCCC3)cc2C1=O	/	/	-13	/	/
CC[n+]1c(C)sc2c(C)cc(C)cc21	/	-15	-3	-1	21
CN1c2ccc(-c3cccc(F)c3)cc2[C@H]2[C@H](CCN2C(=O)c2ccccc2F)[C@H]1CO	1	1	5	89*	0
COc1cc2c(cc1OC)-c1cc(Nc3ccc(N(C)C)cc3)nc(=O)n1CC2	1	2	79*	4	-10
C[C@H]1CCCCO[C@@H](CN(C)C(=O)Cc2ccccc2)[C@@H](C)CN([C@@H](C)CO)C(=O)c2cc(NC(=O)c3ccncc3)ccc2O1	-1	8	-3	-4	0
O=C(c1ccc2c(c1)OCO2)N1CC(=O)N2[C@H](C1)[C@H](c1ccc(C#CCC3CCCC3)cc1)[C@@H]2CO	2	4	5	-2	0
N#C[C@@H]1[C@H](c2ccccc2-c2cccc(F)c2)[C@@H](CO)N1C(=O)NC1CCCCC1	/	/	-19	/	/
C[C@@H]1CCCCO[C@@H](CN(C)S(=O)(=O)c2cccs2)[C@H](C)CN([C@@H](C)CO)C(=O)c2cc(NS(=O)(=O)c3cn(C)cn3)ccc2O1	-3	84*	13	39	3
N=c1n(CCN2CCCCC2)c2ccccc2n1CC(O)COc1ccccc1 (stereo not given)	/	/	42*	/	/
SMILES	AF4-AF9 inh	RAD52 inh	GSIS activator	S100A4 inh HTS	ERAP1 inh
O=C(COc1ccccc1-c1ccccc1)NCc1ccco1	5	-15	0	-6	4
Cc1cccc(NC(=O)CSc2ccc(-c3ccc4c(c3)OCO4)nn2)c1C	/	/	94*	/	/
COc1ccc2c3c([nH]c2c1)[C@H](CO)N(Cc1ccccc1F)CC31CCN(C(=O)C2CCC2)CC1	/	-75	-17	-2	0
C[C@@H]1CCCCO[C@@H](CN(C)Cc2ccccc2)[C@H](C)CN([C@H](C)CO)C(=O)c2cc(NC(=O)Nc3ccc4c(c3)OCO4)ccc2O1	31*	12	-18	-13	0
O=C(c1ccc(F)cc1)N1C[C@@H]2N[C@H](C1)C2c1ccc(-c2ccc(F)cc2)cc1 (stereo not given in full)	-5	50*	-12	4	1
C[C@@H]1CN([C@H](C)CO)C(=O)c2cc(C#Cc3ccccc3F)cnc2O[C@@H]1CN(C)C(=O)C1CC1	-5	16	-4	-8	0
COCC(=O)N1CC[C@H]2[C@H](CO)Nc3ccc(C#Cc4ccc(OC)cc4)cc3[C@H]21	23	14	-8	-2	0
C[C@@H]1CN([C@@H](C)CO)C(=O)c2cccc(NC(=O)C3CCOCC3)c2O[C@@H]1CN(C)Cc1ccc(C(=O)Nc2ccccc2N)cc1	10	13	38	79*	2
C[C@@H]1CCCCO[C@@H](CN(C)Cc2ccc3c(c2)OCO3)[C@@H](C)CN([C@@H](C)CO)C(=O)c2cc(NS(=O)(=O)c3ccc(Cl)cc3)ccc2O1	7	58*!	-9	0	-1
COc1ccc(CN(CCN2CCOCC2)C(=O)c2c(F)cccc2F)cc1OC	-50	-10	31	3	0
C[C@H](CO)N1C[C@H](C)[C@@H](CN(C)S(=O)(=O)c2cn(C)cn2)Oc2ccc(NC(=O)Nc3ccc(F)cc3)cc2CC1=O	/	/	9	/	/
COc1cccc(C(=O)Nc2ccc3c(c2)C(=O)N(C)[C@@H]2CC[C@H](CC(=O)NCC(F)(F)F)O[C@@H]2CO3)c1	-1	-1	3	4	4
CCOC(=O)c1ccccc1NC(=O)c1n[nH]c(=O)c2ccccc12	/	/	82*	/	/
CCCNC(=O)Nc1ccc2c(c1)OC[C@@H](C)NC[C@@H](C)[C@@H](OC)CN(C)C2=O	-3	-14	-4	10	-2
COc1ccccc1C#Cc1ccc2c(c1)[C@H]1[C@H](CCN1S(=O)(=O)c1cccc(C)c1)[C@@H](CO)N2	2	-8	2	-7	1
CNC[C@H]1OCCCC[C@@H](C)Oc2ccc(NC(=O)C3CCCCC3)cc2C(=O)N([C@@H](C)CO)C[C@@H]1C	-5	-93	15	97*	2
CCOc1c(Br)cc(CNc2ccc(N3CCN(C(C)=O)CC3)cc2)cc1OC	27*	27	-1	13	-5
CCCCCCc1cc2cc(C(=O)Nc3cccc(OC)c3)c(=O)oc2cc1O	/	/	68*	/	/
O=[N+]([O-])c1cc(Cl)ccc1NCCNc1ncc(C(F)(F)F)cc1Cl	/	/	58*	/	/
O=C(Nc1ccc(C(F)(F)F)cc1)N1C[C@@H]2N[C@H](C1)C2c1ccc(-c2ccccc2)cc1 (stereo not given in full)	0	79*!	755*!	10	2
O=C(c1ccco1)N1CCN(C2CN(Cc3ccccc3)S(=O)(=O)C2)CC1 (stereo not given)	1	-15	47*	-4	/
O=C(C[C@@H]1CC[C@H](NS(=O)(=O)c2ccccc2)[C@H](CO)O1)NCCN1CCCCC1	0	-5	-1	14	0
O=C(C[C@@H]1C=C[C@H](NS(=O)(=O)c2ccccc2)[C@@H](CO)O1)N1CCC(Cc2ccccc2)CC1	-3	2	-21	7	2
COc1ccc2c3c([nH]c2c1)[C@H](CO)N(Cc1ccccc1F)CC31CN(CC2CC2)C1	/	/	7	/	/
